The values that follow come from ChEMBL document CHEMBL2021876, “New pyridobenzoxazepine derivatives derived from 5-(4-methylpiperazin-1-yl)-8-chloro-pyrido[2,3-b][1,5]benzoxazepine (JL13): chemical synthesis and pharmacological evaluation” (J Med Chem, 2012).

Test [1] concerns Hippocampus. Briefly: In vivo displacement of [3H]Ketanserin from 5HT2A receptor in Sprague-Dawley rat hippocampus CA1 region at 13.75 mg/kg, ip qd for 28 days by autoradiography relative to control. The following applies: route intraperitoneal. The class given is functional. Summed up:
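Rats (male Sprague-Dawley, N = 8/group) given daily ip injections for 28 days versus vehicle. Brain sections preincubated 1 h RT in 50 mM Tris-HCl pH 7.7, then 1 h RT with 3.0 nM [3H]ketanserin plus 1 μM prazosin and 100 nM tetrabenazine. Nonspecific: 1 μM methysergide. Washes 2 × 30 min ice-cold. Readout fmol/mg tissue as % of control, mean ± SEM.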
In general terms: In a radioligand displacement assay an active substance lowers the binding of a labelled ligand.

Test [2] can be described thus: In vivo displacement of [3H]SCH-23390 from dopamine D1 receptor in Sprague-Dawley rat dorsolateral frontal cortex at 13.75 mg/kg, ip qd for 28 days by autoradiography relative to control. The class given is functional. The following applies: route intraperitoneal. Summed up: (§1)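 Forebrain sections from male Sprague-Dawley rats (N = 8/group) after 28 days of daily ip injections versus vehicle. Incubation 1 h RT in 50 mM Tris-HCl pH 7.4, 120 mM NaCl, 5 mM KCl, 2 mM CaCl2, 1 mM MgCl2 with 1 nM [3H]SCH-23390 and 100 nM ketanserin. Nonspecific: 1 μM cis-flupenthixol. Saturating conditions; fmol/mg tissue, % of control.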

Test [3] in a line: In vivo displacement of [3H]Nemonapride from dopamine D4 receptor in Sprague-Dawley rat dorsolateral frontal cortex at 13.75 mg/kg, ip qd for 28 days by autoradiography relative to control. The test is classed as functional. The following applies: route intraperitoneal.
Test [4] deals with T1, Alpha-2A adrenergic receptor (Homo sapiens, UniProt P08913).
T1 sequence (P08913 whole entry): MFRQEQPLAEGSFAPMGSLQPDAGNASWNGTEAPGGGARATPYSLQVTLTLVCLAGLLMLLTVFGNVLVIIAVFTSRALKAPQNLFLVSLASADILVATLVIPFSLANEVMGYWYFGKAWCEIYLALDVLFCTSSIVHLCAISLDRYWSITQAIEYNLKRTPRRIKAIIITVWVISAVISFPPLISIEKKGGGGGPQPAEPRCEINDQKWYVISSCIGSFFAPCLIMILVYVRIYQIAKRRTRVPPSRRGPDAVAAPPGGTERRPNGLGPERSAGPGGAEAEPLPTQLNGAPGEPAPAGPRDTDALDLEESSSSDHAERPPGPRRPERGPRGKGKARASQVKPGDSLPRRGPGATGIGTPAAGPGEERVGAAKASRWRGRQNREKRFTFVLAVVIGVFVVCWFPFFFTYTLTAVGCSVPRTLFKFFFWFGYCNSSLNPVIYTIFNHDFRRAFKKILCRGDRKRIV
Briefly: Displacement of [3H]-MK-912 from human cloned adrenergic alpha2A receptor expressed in insect Sf9 membranes after 60 mins by liquid scintillation counting. The class given is cell membranes. A digest of the protocol: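 Membranes from Sf9 cells expressing cloned human α2A-adrenoceptor. Nonspecific binding defined with 10 μM WB4101. Filtered on GF/C and counted by scintillation.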

For test [5], the system named is Caudate-putamen. Briefly: In vivo displacement of [3H]Nemonapride from dopamine D4 receptor in Sprague-Dawley rat medial part of caudate putamen at 13.75 mg/kg, ip qd for 28 days by autoradiography relative to control. The following applies: route intraperitoneal. The test is classed as functional.
Test [6] has as its system Hippocampus. The experiment in a line: In vivo displacement of [3H]Nemonapride from dopamine D4 receptor in Sprague-Dawley rat hippocampus at 13.75 mg/kg, ip qd for 28 days by autoradiography relative to control. The class given is functional. Particulars: route intraperitoneal.
For test [7], the target named is T2, D(4) dopamine receptor (Homo sapiens) (UniProt P21917).
T2 sequence (whole entry): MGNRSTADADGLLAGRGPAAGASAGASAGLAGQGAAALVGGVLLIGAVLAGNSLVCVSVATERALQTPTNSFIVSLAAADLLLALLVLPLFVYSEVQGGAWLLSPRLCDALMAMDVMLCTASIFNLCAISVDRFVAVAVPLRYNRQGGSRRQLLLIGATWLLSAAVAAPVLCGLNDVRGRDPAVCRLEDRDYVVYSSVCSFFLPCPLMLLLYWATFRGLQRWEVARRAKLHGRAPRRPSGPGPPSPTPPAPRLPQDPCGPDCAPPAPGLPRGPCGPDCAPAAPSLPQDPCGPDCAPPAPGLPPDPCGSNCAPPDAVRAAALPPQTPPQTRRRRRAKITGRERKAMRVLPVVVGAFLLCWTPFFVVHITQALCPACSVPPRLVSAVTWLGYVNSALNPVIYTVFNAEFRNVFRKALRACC
Briefly: Displacement of [3H]-YM09151-2 from human cloned dopamine D4 receptor expressed in insect Sf9 cells at 10^-6 M after 60 mins by liquid scintillation counting.

For test [8], the system named is Caudate-putamen. The experiment in a line: In vivo displacement of [3H]8-OH-DPAT from 5HT1A receptor in Sprague-Dawley rat medial part of caudate putamen at 13.75 mg/kg, ip qd for 28 days by autoradiography relative to control. Particulars: route intraperitoneal. The class given is functional. Summed up: (§2)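 Male Sprague-Dawley rats (200−225 g, N = 8/group) dosed ip once daily for 28 days, vehicle controls, decapitated; 10 μm frozen coronal sections. Preincubation 1 h RT in 50 mM Tris-HCl pH 7.6, 0.1% ascorbic acid, 4 mM CaCl2, 10 μM pargyline; then 1 h RT with 2.0 nM [3H]8-OH-DPAT. Nonspecific: 1 μM 5-HT. Saturating conditions; binding in fmol/mg tissue, % of control, mean ± SEM.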

For test [9], the system named is Hippocampus. The experiment in a line: In vivo displacement of [3H]SCH-23390 from dopamine D1 receptor in Sprague-Dawley rat hippocampus at 13.75 mg/kg, ip qd for 28 days by autoradiography relative to control. The test is classed as functional. Particulars: route intraperitoneal. A digest of the protocol:
as §1

Test [10] has as its system Caudate-putamen. Briefly: In vivo displacement of [3H]SCH-23390 from dopamine D1 receptor in Sprague-Dawley rat lateral part of caudate putamen at 13.75 mg/kg, ip qd for 28 days by autoradiography relative to control. The class given is functional. The following applies: route intraperitoneal. Summed up: as §1
In test [11] the target is Serotonin 1a (5-HT1a) receptor/Adrenergic receptor alpha-1 (Rattus norvegicus) (UniProt P15823+P23944+P43140+P19327). Briefly: In vivo displacement of [3H]8-OH-DPAT from 5HT1A receptor in Sprague-Dawley rat entorhinal cortex at 13.75 mg/kg, ip qd for 28 days by autoradiography relative to control. The class given is functional, organism-based. More on the design: dose 13.75 mg/kg. Summed up:
as §2

A short description of test [12]: In vivo displacement of [3H]SCH-23390 from dopamine D1 receptor in Sprague-Dawley rat entorhinal cortex at 13.75 mg/kg, ip qd for 28 days by autoradiography relative to control. Particulars: route intraperitoneal. The class given is functional. A digest of the protocol:
as §1

The target in test [13] is D(2) dopamine receptor (Rattus norvegicus) (UniProt P61169). Briefly: In vivo displacement of [3H]Nemonapride from dopamine D2 receptor in Sprague-Dawley rat dorsolateral frontal cortex at 13.75 mg/kg, ip qd for 28 days by autoradiography relative to control. The class given is functional, organism-based. Details: dose 13.75 mg/kg. Summed up: (§3)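 Male Sprague-Dawley rats, N = 8/group, daily ip dosing for 28 days with vehicle controls; cryostat sections (10 μm) preincubated 1 h RT. Incubation 1 h RT in 50 mM Tris-HCl pH 7.4, 120 mM NaCl, 5 mM KCl, 2 mM CaCl2, 1 mM MgCl2 with 1 nM [3H]nemonapride, 0.5 μM DTG, 0.1 μM pindolol. Nonspecific: 10 μM S(−)-sulpiride. Values fmol/mg tissue, % of control.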

For test [14], the system named is Hippocampus. The experiment in a line: In vivo displacement of [3H]Nemonapride from dopamine D2 receptor in Sprague-Dawley rat hippocampus at 13.75 mg/kg, ip qd for 28 days by autoradiography relative to control. The class given is functional. The following applies: route intraperitoneal. A digest of the protocol: as §3

Structures are written as SMILES.

Chain of D(2) dopamine receptor (Rattus norvegicus) (P61169 whole entry): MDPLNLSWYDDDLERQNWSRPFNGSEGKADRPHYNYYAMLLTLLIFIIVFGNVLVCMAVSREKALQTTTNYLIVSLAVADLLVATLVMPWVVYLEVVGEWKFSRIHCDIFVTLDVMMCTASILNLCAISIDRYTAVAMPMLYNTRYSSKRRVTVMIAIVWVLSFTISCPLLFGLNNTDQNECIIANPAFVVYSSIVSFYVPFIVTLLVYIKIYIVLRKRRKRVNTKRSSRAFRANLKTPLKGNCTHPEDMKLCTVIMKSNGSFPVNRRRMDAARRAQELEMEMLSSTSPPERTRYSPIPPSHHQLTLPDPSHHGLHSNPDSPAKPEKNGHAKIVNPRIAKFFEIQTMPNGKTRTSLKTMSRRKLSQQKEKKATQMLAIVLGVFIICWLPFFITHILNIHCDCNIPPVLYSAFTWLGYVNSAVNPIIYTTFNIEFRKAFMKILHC

As a reminder, the inhibition in vivo is the relative decrease from the control value, in per cent. One may read the Ki as a dissociation constant, usually derived from enzyme kinetics or from competition with a known ligand. For orientation: inhibition means the drop in the measured response relative to a control, in per cent. In the case of `Clc1ccc2c(c1)N=C(N1CCNCC1)c1cccnc1O2`, the inhibition in vivo at 13.75 mg/kg in the test on Hippocampus [1] was 96%; in test [2], 95%; in test [3] it was 108%; with Caudate-putamen [5] it was 166%; with Hippocampus [6] it was 117%; with Caudate-putamen [8], 87%. The inhibition in vivo at 13.75 mg/kg was 105% in the test on Hippocampus [9], 132% with Caudate-putamen [10], 96% in test [12] and 134% with Hippocampus [14]. Also, the affinity in [4], expressed as Ki, was 729 nM. The inhibition is 28% in [7], 103% in [11] and 103% in test [13].
